Values joined by “and” are separate entries in the source; they are usually repeats but may differ in a detail not shown here. Equal entries are not always repeated.
Test system: U2OS
Assay: Multiplex assay against U2OS
Format: toxicity, cell-based
Details: human
How it was run: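 Live cells were stained at seeding with Hoechst33342, BioTracker Green Microtubule Cytoskeleton Dye, MitoTracker Red and Annexin V Alexa Fluor 680, then imaged on a CQ1 microscope at 37°C and 5% CO2 after compound addition. CellPathfinder machine-learning gating split cells into Hoechst high-intensity objects or normal cells. Normal cells were split into healthy, pyknosed or fragmented nuclei, and pyknosed cells into mitotic or apoptotic. Tubulin, mitochondrial-mass and membrane-permeability phenotypes are per cents of healthy-nucleus cells.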

[1] = 12 h, 1 µM, compound concentration 1 uM
[2] = 12 h, 10 µM, compound concentration 10 uM
[3] = 24 h, 1 µM, compound concentration 1 uM
[4] = 24 h, 10 µM, compound concentration 10 uM
[5] = 48 h, 1 µM, compound concentration 1 uM
[6] = 48 h, 10 µM, compound concentration 10 uM

CCCCC(=O)N(Cc1ccc(-c2ccccc2-c2nnn[nH]2)cc1)[C@H](C(=O)O)C(C)C
Population Apoptotic (%) [1]: 85% and 100%
Population Fragmented Nuclei (%) [1]: 28% and 15%
Population Healthy Nuclei (%) [1]: 63% and 79%
Population Hoechst High Intensity Objects (%) [1]: 1% and 3%
Population Membrane Permeable-Phenotype (%) [1]: 8% and 9%
Population Mitochondria Different-Phenotype (%) [1]: 3% and 5%
Population Mitotic Cells (%) [1]: 14% and 0%
Population Normal (%) [1]: 98% and 96%
Population Pyknosed Nuclei (%) [1]: 8% and 4%
Population Tubulin-Different-Phenotype (%) [1]: 4% and 2%
Total Cell Count [1]: 259 and 130
Population Apoptotic (%) [2]: 75%
Population Fragmented Nuclei (%) [2]: 35% and 24%
Population Healthy Nuclei (%) [2]: 55% and 71%
Population Hoechst High Intensity Objects (%) [2]: 1% and 0%
Population Membrane Permeable-Phenotype (%) [2]: 3% and 1%
Population Mitochondria Different-Phenotype (%) [2]: 2%
Population Mitotic Cells (%) [2]: 25%
Population Normal (%) [2]: 98% and 99%
Population Pyknosed Nuclei (%) [2]: 9% and 3%
Population Tubulin-Different-Phenotype (%) [2]: 2% and 0%
Total Cell Count [2]: 218 and 108
Population Apoptotic (%) [3]: 86% and 83%
Population Fragmented Nuclei (%) [3]: 23% and 10%
Population Healthy Nuclei (%) [3]: 68% and 77%
Population Hoechst High Intensity Objects (%) [3]: 2% and 6%
Population Membrane Permeable-Phenotype (%) [3]: 5% and 9%
Population Mitochondria Different-Phenotype (%) [3]: 3% and 6%
Population Mitotic Cells (%) [3]: 13% and 16%
Population Normal (%) [3]: 97% and 93%
Population Pyknosed Nuclei (%) [3]: 7% and 12%
Population Tubulin-Different-Phenotype (%) [3]: 2% and 7%
Total Cell Count [3]: 289 and 158
Population Apoptotic (%) [4]: 82% and 84%
Population Fragmented Nuclei (%) [4]: 31% and 22%
Population Healthy Nuclei (%) [4]: 59% and 67%
Population Hoechst High Intensity Objects (%) [4]: 2% and 0%
Population Membrane Permeable-Phenotype (%) [4]: 3% and 4%
Population Mitochondria Different-Phenotype (%) [4]: 2% and 8%
Population Mitotic Cells (%) [4]: 17% and 15%
Population Normal (%) [4]: 97% and 100%
Population Pyknosed Nuclei (%) [4]: 8% and 9%
Population Tubulin-Different-Phenotype (%) [4]: 2% and 6%
Total Cell Count [4]: 272 and 135
Population Apoptotic (%) [5]: 86% and 85%
Population Fragmented Nuclei (%) [5]: 17% and 20%
Population Healthy Nuclei (%) [5]: 75% and 68%
Population Hoechst High Intensity Objects (%) [5]: 2% and 3%
Population Membrane Permeable-Phenotype (%) [5]: 5% and 7%
Population Mitochondria Different-Phenotype (%) [5]: 3%
Population Mitotic Cells (%) [5]: 13% and 15%
Population Normal (%) [5]: 97% and 96%
Population Pyknosed Nuclei (%) [5]: 7% and 10%
Population Tubulin-Different-Phenotype (%) [5]: 2% and 3%
Total Cell Count [5]: 397 and 201
Population Apoptotic (%) [6]: 83% and 87%
Population Fragmented Nuclei (%) [6]: 22% and 21%
Population Healthy Nuclei (%) [6]: 70% and 60%
Population Hoechst High Intensity Objects (%) [6]: 1% and 4%
Population Membrane Permeable-Phenotype (%) [6]: 6% and 4%
Population Mitochondria Different-Phenotype (%) [6]: 2% and 3%
Population Mitotic Cells (%) [6]: 16% and 12%
Population Normal (%) [6]: 98% and 95%
Population Pyknosed Nuclei (%) [6]: 7% and 17%
Population Tubulin-Different-Phenotype (%) [6]: 2% and 6%
Total Cell Count [6]: 347 and 188

CC(C)Oc1ccc(F)c(-c2cnc(N)c(C(=O)Nc3cnccc3N3CCC[C@@H](C(=O)O)C3)n2)c1
Population Apoptotic (%) [1]: 45.71% and 37.5%
Population Fragmented Nuclei (%) [1]: 1.25% and 5.73%
Population Healthy Nuclei (%) [1]: 90.02% and 84.08%
Population Hoechst High Intensity Objects (%) [1]: 0%
Population Membrane Permeable-Phenotype (%) [1]: 0.28% and 7.58%
Population Mitochondria Different-Phenotype (%) [1]: 0% and 6.82%
Population Mitotic Cells (%) [1]: 54.29% and 62.5%
Population Normal (%) [1]: 100%
Population Pyknosed Nuclei (%) [1]: 8.73% and 10.19%
Population Tubulin-Different-Phenotype (%) [1]: 0.28% and 0%
Total Cell Count [1]: 401 and 157
Population Apoptotic (%) [2]: 73.33% and 43.75%
Population Fragmented Nuclei (%) [2]: 9.57% and 11.05%
Population Healthy Nuclei (%) [2]: 83.25% and 79.65%
Population Hoechst High Intensity Objects (%) [2]: 0%
Population Membrane Permeable-Phenotype (%) [2]: 8.33% and 15.33%
Population Mitotic Cells (%) [2]: 26.67% and 56.25%
Population Normal (%) [2]: 100%
Population Pyknosed Nuclei (%) [2]: 7.18% and 9.3%
Population Tubulin-Different-Phenotype (%) [2]: 4.02% and 3.65%
Total Cell Count [2]: 418 and 172
Population Apoptotic (%) [3]: 38.6% and 34.38%
Population Fragmented Nuclei (%) [3]: 1.54% and 3.88%
Population Healthy Nuclei (%) [3]: 87.45% and 80.58%
Population Hoechst High Intensity Objects (%) [3]: 0%
Population Membrane Permeable-Phenotype (%) [3]: 0.66% and 4.22%
Population Mitochondria Different-Phenotype (%) [3]: 0% and 3.61%
Population Mitotic Cells (%) [3]: 61.4% and 65.62%
Population Normal (%) [3]: 100%
Population Pyknosed Nuclei (%) [3]: 11% and 15.53%
Population Tubulin-Different-Phenotype (%) [3]: 1.1% and 0%
Total Cell Count [3]: 518 and 206
Population Apoptotic (%) [4]: 49.3% and 65.52%
Population Fragmented Nuclei (%) [4]: 11.73% and 11.05%
Population Healthy Nuclei (%) [4]: 74.16% and 73.68%
Population Hoechst High Intensity Objects (%) [4]: 0%
Population Mitotic Cells (%) [4]: 50.7% and 34.48%
Population Normal (%) [4]: 100%
Population Pyknosed Nuclei (%) [4]: 14.12% and 15.26%
Population Tubulin-Different-Phenotype (%) [4]: 6.97% and 2.14%
Total Cell Count [4]: 503 and 190
Population Apoptotic (%) [5]: 39.13% and 30.56%
Population Fragmented Nuclei (%) [5]: 2.98% and 4.32%
Population Healthy Nuclei (%) [5]: 86.85% and 84.57%
Population Hoechst High Intensity Objects (%) [5]: 0% and 0.31%
Population Membrane Permeable-Phenotype (%) [5]: 2.04% and 2.92%
Population Mitochondria Different-Phenotype (%) [5]: 0% and 2.55%
Population Mitotic Cells (%) [5]: 60.87% and 69.44%
Population Normal (%) [5]: 100% and 99.69%
Population Pyknosed Nuclei (%) [5]: 10.17% and 11.11%
Population Tubulin-Different-Phenotype (%) [5]: 1.65% and 1.82%
Total Cell Count [5]: 905 and 325
Population Apoptotic (%) [6]: 62.73% and 80.56%
Population Fragmented Nuclei (%) [6]: 8.71% and 11.34%
Population Healthy Nuclei (%) [6]: 63.24% and 58.4%
Population Hoechst High Intensity Objects (%) [6]: 0%
Population Membrane Permeable-Phenotype (%) [6]: 2.48% and 6.47%
Population Mitotic Cells (%) [6]: 37.27% and 19.44%
Population Normal (%) [6]: 100%
Population Pyknosed Nuclei (%) [6]: 28.05% and 30.25%
Population Tubulin-Different-Phenotype (%) [6]: 16.25% and 8.63%
Total Cell Count [6]: 574 and 238

CC(F)(F)CN1CCOc2c(nn(-c3ccccc3Cl)c2-c2ccc(Cl)cc2)C1=O
Population Apoptotic (%) [1]: 81% and 100%
Population Healthy Nuclei (%) [1]: 53% and 71%
Population Hoechst High Intensity Objects (%) [1]: 2% and 0%
Population Membrane Permeable-Phenotype (%) [1]: 3%
Population Mitotic Cells (%) [1]: 18% and 0%
Population Normal (%) [1]: 97% and 99%
Population Tubulin-Different-Phenotype (%) [1]: 8% and 4%
Total Cell Count [1]: 219 and 121
Population Apoptotic (%) [2]: 83% and 60%
Population Healthy Nuclei (%) [2]: 62% and 71%
Population Hoechst High Intensity Objects (%) [2]: 1%
Population Membrane Permeable-Phenotype (%) [2]: 10%
Population Mitotic Cells (%) [2]: 16% and 40%
Population Normal (%) [2]: 98%
Population Tubulin-Different-Phenotype (%) [2]: 14% and 5%
Total Cell Count [2]: 216 and 130
Population Apoptotic (%) [3]: 95% and 90%
Population Healthy Nuclei (%) [3]: 55% and 71%
Population Hoechst High Intensity Objects (%) [3]: 4% and 1%
Population Membrane Permeable-Phenotype (%) [3]: 9%
Population Mitotic Cells (%) [3]: 4% and 10%
Population Normal (%) [3]: 95% and 98%
Population Tubulin-Different-Phenotype (%) [3]: 6% and 13%
Total Cell Count [3]: 246 and 155
Population Apoptotic (%) [4]: 70% and 80%
Population Healthy Nuclei (%) [4]: 63% and 77%
Population Hoechst High Intensity Objects (%) [4]: 1%
Population Mitotic Cells (%) [4]: 29% and 20%
Population Normal (%) [4]: 98%
Population Tubulin-Different-Phenotype (%) [4]: 7% and 5%
Total Cell Count [4]: 248 and 154
Population Apoptotic (%) [5]: 94% and 89%
Population Healthy Nuclei (%) [5]: 66% and 69%
Population Hoechst High Intensity Objects (%) [5]: 4% and 1%
Population Membrane Permeable-Phenotype (%) [5]: 6% and 7%
Population Mitotic Cells (%) [5]: 5% and 10%
Population Normal (%) [5]: 95% and 98%
Population Tubulin-Different-Phenotype (%) [5]: 3% and 6%
Total Cell Count [5]: 333 and 203
Population Apoptotic (%) [6]: 96% and 88%
Population Healthy Nuclei (%) [6]: 68% and 72%
Population Hoechst High Intensity Objects (%) [6]: 1% and 4%
Population Membrane Permeable-Phenotype (%) [6]: 8%
Population Mitotic Cells (%) [6]: 3% and 11%
Population Normal (%) [6]: 98% and 95%
Population Tubulin-Different-Phenotype (%) [6]: 6% and 4%
Total Cell Count [6]: 322 and 204

COc1ccc2nc3ccc(OC)cc3c(SCCCN)c2c1.Cl
Population Apoptotic (%) [1]: 33.33% and 48.15%
Population Fragmented Nuclei (%) [1]: 5.01% and 5.7%
Population Healthy Nuclei (%) [1]: 88.22% and 80.31%
Population Hoechst High Intensity Objects (%) [1]: 0%
Population Membrane Permeable-Phenotype (%) [1]: 0.85% and 1.94%
Population Mitochondria Different-Phenotype (%) [1]: 0% and 12.26%
Population Mitotic Cells (%) [1]: 66.67% and 51.85%
Population Normal (%) [1]: 100%
Population Pyknosed Nuclei (%) [1]: 6.77% and 13.99%
Population Tubulin-Different-Phenotype (%) [1]: 1.14% and 0%
Total Cell Count [1]: 399 and 193
Population Apoptotic (%) [2]: 50% and 100%
Population Fragmented Nuclei (%) [2]: 77.73% and 91.54%
Population Healthy Nuclei (%) [2]: 21.48% and 8.25%
Population Hoechst High Intensity Objects (%) [2]: 8.43% and 7.62%
Population Normal (%) [2]: 91.57% and 92.38%
Population Pyknosed Nuclei (%) [2]: 0.79% and 0.21%
Population Tubulin-Different-Phenotype (%) [2]: 28.57% and 40.17%
Total Cell Count [2]: 1388 and 1535
Population Apoptotic (%) [3]: 29.73% and 51.52%
Population Fragmented Nuclei (%) [3]: 3.05% and 1.4%
Population Healthy Nuclei (%) [3]: 89.9% and 83.18%
Population Hoechst High Intensity Objects (%) [3]: 0%
Population Membrane Permeable-Phenotype (%) [3]: 0.85% and 2.81%
Population Mitochondria Different-Phenotype (%) [3]: 0% and 7.3%
Population Mitotic Cells (%) [3]: 70.27% and 48.48%
Population Normal (%) [3]: 100%
Population Pyknosed Nuclei (%) [3]: 7.05% and 15.42%
Population Tubulin-Different-Phenotype (%) [3]: 1.06% and 1.69%
Total Cell Count [3]: 525 and 214
Population Apoptotic (%) [4]: 50% and 78.57%
Population Fragmented Nuclei (%) [4]: 75.02% and 91.84%
Population Hoechst High Intensity Objects (%) [4]: 12.85% and 7.48%
Population Mitotic Cells (%) [4]: 50% and 21.43%
Population Normal (%) [4]: 87.15% and 92.52%
Population Pyknosed Nuclei (%) [4]: 0.64% and 0.94%
Population Tubulin-Different-Phenotype (%) [4]: 6.62% and 18.52%
Total Cell Count [4]: 1424 and 1617
Population Apoptotic (%) [5]: 46.15% and 46.51%
Population Fragmented Nuclei (%) [5]: 3.96% and 4.36%
Population Healthy Nuclei (%) [5]: 90.62% and 82.24%
Population Hoechst High Intensity Objects (%) [5]: 0%
Population Membrane Permeable-Phenotype (%) [5]: 1.03% and 0.76%
Population Mitochondria Different-Phenotype (%) [5]: 0% and 2.65%
Population Mitotic Cells (%) [5]: 53.85% and 53.49%
Population Normal (%) [5]: 100%
Population Pyknosed Nuclei (%) [5]: 5.42% and 13.4%
Population Tubulin-Different-Phenotype (%) [5]: 0.8% and 1.52%
Total Cell Count [5]: 960 and 321
Population Apoptotic (%) [6]: 45% and 53.85%
Population Fragmented Nuclei (%) [6]: 69.73% and 94.1%
Population Hoechst High Intensity Objects (%) [6]: 23.54% and 11.4%
Population Mitotic Cells (%) [6]: 55% and 46.15%
Population Normal (%) [6]: 76.46% and 88.6%
Population Pyknosed Nuclei (%) [6]: 2.07% and 0.82%
Population Tubulin-Different-Phenotype (%) [6]: 6.23% and 18.52%
Total Cell Count [6]: 1266 and 1798
